Assay results as given in PMC2115978 (The Journal of Cell Biology, 1990).
Where two headings read alike, the source gives them in different places.

Key:
[1] = tested on: endosomal insulin degrading activity (GE fraction); format: biochemical, rat; conditions: for effect on endosomal 125I-insulin degradation (in words): concentrations as in Tables I and II
[2] = tested on: macrophage endosomes; conditions: identical cell-free system; cited from earlier work
[3] = target: insulin receptor (Rattus norvegicus, UniProt P15127); assay: PEG precipitation of insulin-receptor complexes in endosomes; format: binding; conditions: for effect on insulin dissociation from receptor: 15 min, presence or absence of ATP, PCMB 1 mM
Sequence of insulin receptor (P15127 27-759 limits assumed): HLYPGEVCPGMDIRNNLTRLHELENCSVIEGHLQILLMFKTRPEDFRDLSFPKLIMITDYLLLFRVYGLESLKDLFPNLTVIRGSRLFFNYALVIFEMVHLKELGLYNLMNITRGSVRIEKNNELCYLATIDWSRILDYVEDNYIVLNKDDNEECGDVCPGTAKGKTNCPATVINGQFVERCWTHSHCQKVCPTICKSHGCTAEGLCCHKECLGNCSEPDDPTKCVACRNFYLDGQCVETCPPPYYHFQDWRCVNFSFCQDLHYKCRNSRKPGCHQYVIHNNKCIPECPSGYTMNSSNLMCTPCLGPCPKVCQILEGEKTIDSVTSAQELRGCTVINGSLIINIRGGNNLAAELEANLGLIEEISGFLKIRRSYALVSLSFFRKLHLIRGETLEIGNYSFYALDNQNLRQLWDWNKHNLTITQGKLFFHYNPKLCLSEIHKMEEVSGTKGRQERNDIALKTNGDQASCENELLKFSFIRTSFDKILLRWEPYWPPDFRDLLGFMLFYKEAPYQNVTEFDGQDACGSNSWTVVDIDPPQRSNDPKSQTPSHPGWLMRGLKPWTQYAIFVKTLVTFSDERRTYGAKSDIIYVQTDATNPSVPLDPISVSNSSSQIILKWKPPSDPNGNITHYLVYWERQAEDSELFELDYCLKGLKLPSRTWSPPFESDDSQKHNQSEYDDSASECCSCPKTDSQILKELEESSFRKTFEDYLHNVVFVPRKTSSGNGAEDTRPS
Sequence of insulin receptor (P15127 764-1383 partner limits assumed): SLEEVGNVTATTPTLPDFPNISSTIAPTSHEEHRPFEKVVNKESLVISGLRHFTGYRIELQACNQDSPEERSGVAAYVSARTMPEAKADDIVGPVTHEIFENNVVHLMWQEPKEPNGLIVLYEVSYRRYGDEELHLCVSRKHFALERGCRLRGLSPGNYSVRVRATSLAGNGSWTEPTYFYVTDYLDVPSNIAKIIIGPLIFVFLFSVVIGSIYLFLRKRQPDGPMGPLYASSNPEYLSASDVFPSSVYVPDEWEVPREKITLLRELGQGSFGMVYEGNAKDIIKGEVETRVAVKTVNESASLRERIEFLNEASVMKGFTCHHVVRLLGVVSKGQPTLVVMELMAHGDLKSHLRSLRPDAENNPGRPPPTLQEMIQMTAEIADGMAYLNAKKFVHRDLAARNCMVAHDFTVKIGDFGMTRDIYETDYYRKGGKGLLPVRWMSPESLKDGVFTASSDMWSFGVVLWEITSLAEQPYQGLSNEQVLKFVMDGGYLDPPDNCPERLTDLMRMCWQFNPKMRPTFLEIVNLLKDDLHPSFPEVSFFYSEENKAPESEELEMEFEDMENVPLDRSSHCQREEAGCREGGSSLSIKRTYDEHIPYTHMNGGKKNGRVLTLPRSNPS

[4] = tested on: GE fraction proton translocase activity; assay: Cell-free ATP-dependent acidification assay; format: biochemical, rat; conditions: 1 µM added at end of incubation; acridine orange absorbance 492/540 nm
In short: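 Pelleted at 16,000 g for 1 h, Dounce-resuspended, equilibrated 3-6 h at 4°C. Acridine orange 6 µM, ATP 0.4 mM (final); initial quench rates recorded. Test compound 1 µM added after incubation.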

[5] = Internalization of injected 125I-insulin into GE fraction of liver; format: in vivo, rat; conditions: 5 min after portal vein injection, 100 ng/100 g bw; mean ± SD, n = 9
[6] = tested on: endosomal protease(s) of rat liver endosomes (GE fraction); format: in vitro ADME; conditions: mean ± SD, n = 3; for degradation within isolated endosomes by acid precipitation: cell-free system, 37C, up to 60 min, 10% TCA
[7] = tested on: endosomal protease(s) of rat liver endosomes (GE fraction); assay: Sephadex G-50 chromatography of radioactivity acid-extracted from endosomes; format: in vitro ADME
[8] = cited from earlier work
[9] = tested on: EGF receptor; conditions: freshly prepared endosomes; ref 49a; cited from earlier work
[10] = target: T1, prolactin receptor (Rattus norvegicus, UniProt P05710); assay: Prolactin dissociation from its receptor in endosomes; format: binding
T1 sequence (P05710 20-310 isoform P05710-3 limits assumed): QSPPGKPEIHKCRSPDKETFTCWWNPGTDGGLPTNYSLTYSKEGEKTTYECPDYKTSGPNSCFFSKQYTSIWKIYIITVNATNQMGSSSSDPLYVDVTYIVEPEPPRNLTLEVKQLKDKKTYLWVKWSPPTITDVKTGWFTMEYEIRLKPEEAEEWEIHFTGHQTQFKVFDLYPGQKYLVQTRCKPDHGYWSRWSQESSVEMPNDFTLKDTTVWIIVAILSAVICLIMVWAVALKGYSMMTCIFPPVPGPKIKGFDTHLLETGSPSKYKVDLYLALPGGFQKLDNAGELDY

[11] = Table II, nucleotide 10 mM (in place of ATP), 0-30 min, mean ± SD, n = 3
[12] = Table I, 1 mM, acid solubility at 30 min, mean ± SD of 3 experiments
[13] = Table II, 50 µM, 0-30 min, mean ± SD, n = 3
[14] = Table II, 10 µM, 0-30 min, mean ± SD, n = 3
[15] = Table II, 1 mM, 0-30 min, mean ± SD, n = 3
[16] = Table II, 2 mM, 0-30 min, mean ± SD, n = 3

With `Nc1ncnc2c1ncn2[C@@H]1O[C@H](COP(=O)(O)OP(=O)(O)NP(=O)(O)O)[C@@H](O)[C@H]1O` [AMP- PNP] the “125I-insulin degraded (percentage of control)” value [1, 11] was 24.5%.

For Antipain, the “effect on endosomal 125I-insulin degradation (in words)” value (shortened to “effect … (in words)”) ([1]; 30 min) is given as “no significant effect” and the “effect on degradation of mannose-BSA in macrophage endosomes” value (“effect on degradation of mannose-BSA” for short) [2] is given as “inhibition of degradation”.

For Valinomycin, the “inhibition of 125I-insulin degradation” value ([1]; 50 µM, 30 min) was 17%.

For `O=S(=O)(F)Cc1ccccc1` [PMSF], the “125I-insulin degraded (percentage of control)” value [1, 12] is given as 89.2%, the “effect … (in words)” value ([1]; 30 min) is given as “no significant effect” and the “effect on degradation of mannose-BSA” value [2] is given as “inhibition of degradation”.

For `c1cnc2c(c1)ccc1cccnc12` [1,10-Phenanthroline, 1,10-phenanthroline], the “inhibition of 125I-insulin degradation” value ([1]; 1 mM, 30 min) was 91%, the “125I-insulin degraded (percentage of control)” value [1, 12] was 8.8% and the “effect … (in words)” value ([1]; 30 min) was “Significant inhibition”. For the same molecule, the “effect on insulin dissociation from receptor” value [3] was “inhibited”.

In the case of Leupeptin, the “effect … (in words)” value ([1]; 30 min) is given as “no significant effect” and the “effect on degradation of mannose-BSA” value [2] is given as “inhibition of degradation”.

In the case of `[O]=[V]([O-])([O-])[O-]` [Vanadate], the “125I-insulin degraded (percentage of control)” value ([1]; Table II, 100 µM, 0-30 min, mean ± SD, n = 3) is reported as 99.9% and the “effect … (in words)” value ([1]; 30 min) is reported as “little effect”.

For Triton X-100, the “125I-insulin degraded (percentage of control)” value ([1]; Table I, detergent 0.1%, 30 min, mean ± SD of 3 experiments) was 22.9% and the “effect … (in words)” value ([1]; 30 min) was “Significant inhibition”.

In the case of `Nc1ncnc2c1ncn2[C@@H]1O[C@H](COP(=O)(O)OP(=O)(O)OP(=O)(O)O)[C@@H](O)[C@H]1O` [ATP], the “125I-insulin degraded (percentage of control)” value [1, 11] is reported as 100%.

In the case of `CO[C@@H]1C[C@@H](C[C@H]2CC[C@H](C)[C@H]([C@@H](C)C(=O)O)O2)O[C@]2(O[C@](C)([C@H]3CC[C@@](C)([C@@H]4O[C@@H]([C@H]5O[C@@](O)(CO)[C@H](C)C[C@@H]5C)C[C@@H]4C)O3)C[C@H]2C)[C@@H]1C` [Nigericin], the “inhibition of 125I-insulin degradation” value ([1]; 50 µM, 30 min) is reported as ~ 80%, the “125I-insulin degraded (percentage of control)” value [1, 13] is reported as 17.4% and the “effect … (in words)” value ([1]; 30 min) is reported as “inhibited markedly”. The “effect on ATP-generated pH gradients of GE fraction” value [4] was “dissipated rapidly”.

In the case of `O=C(O)CN(CCN(CC(=O)O)CC(=O)O)CC(=O)O` [EDTA], the “effect … (in words)” value ([1]; 30 min) is reported as “no significant effect”.

For Bacitracin, the “inhibition of 125I-insulin degradation” value ([1]; 5 mg/ml, 30 min) was 40% and the “effect … (in words)” value ([1]; 30 min) was “Significant inhibition”.

For `CCN1C(=O)C=CC1=O` [NEM, N-ethylmaleimide], the “125I-insulin degraded (percentage of control)” value [1, 14] was 23.6%, the “125I-insulin degraded (percentage of control)” value [1, 15] was 26.8% and the “effect … (in words)” value ([1]; 30 min) was “significant inhi- bition”. For the same molecule, the “effect … (in words)” value ([1]; 30 min, listed as N-ethylmaleimide (NEM)) was “inhibited markedly”.

For `CC[C@H]1/C=C/C=C/C[C@@H](C)[C@H](O)[C@@](C)(O)C(=O)[C@@H](C)[C@H](O)[C@@H](C)C(=O)[C@@H](C)[C@H](O)[C@@H](C)/C=C/C(=O)O[C@@H]2[C@H](C)[C@H](CC1)O[C@]1(CC[C@H](C)[C@H](C[C@@H](C)O)O1)[C@H]2C` [Oligomycin], the “125I-insulin degraded (percentage of control)” value ([1]; Table II, 5 µg/ml, 0-30 min, mean ± SD, n = 3) was 90.2% and the “effect … (in words)” value ([1]; 30 min) was “little effect”.

For `Nc1ncnc2c1ncn2[C@@H]1O[C@H](COP(=O)(O)OP(=O)(O)O)[C@@H](O)[C@H]1O` [ADP], the “125I-insulin degraded (percentage of control)” value [1, 11] was 40.0%.

For `Nc1nc2c(ncn2[C@@H]2O[C@H](COP(=O)(O)OP(=O)(O)OP(=O)(O)O)[C@@H](O)[C@H]2O)c(=O)[nH]1` [GTP], the “125I-insulin degraded (percentage of control)” value [1, 11] was 52.8%.

In the case of “125I-insulin: Porcine insulin (26.8 IU/mg, Eli Lilly) radioiodinated by the chloramine T method”, the “enrichment in GE fraction compared to parent homogenate” value [5] is reported as 40 + 4 fold, the “125I-insulin degraded (percentage of control)” value ([6]; Table II, no nucleotide added (minus ATP), 0-30 min) is reported as 35.4% and the “increase in size of peak eluting at position of radioiodotyrosine (peak III)” value ([7]; after 15 min incubation, rats given 2 µg 125I-insulin/100 g bw) is reported as “threefold increase”. For the same molecule, the “t1/2 of in vivo insulin clearance” value [8] was 6 min, the “intact 125I-insulin (acid precipitable) retained in freshly prepared endosomes” value ([3]; 0 min) was 82% and the degradation of insulin ([3]; 15 min incubation +ATP) was 5.8 ng.mg cell fraction protein-1. For the same molecule, the “dissociation of insulin from receptor” value ([3]; 15 min incubation +ATP) was 1.7 ng insulin.mg cell fraction pr, the “loss and degradation of free insulin” value ([3]; 15 min incubation minus ATP) was 2.1 ng.mg cell fraction protein-1 and the “loss of receptor-bound insulin” value ([3]; 15 min incubation minus ATP) was “no loss”. The “internalized ligand dissociated from receptor” value (“internalized ligand dissociated” below) ([3]; freshly prepared endosomes) was 59% and the “proportion of intact insulin that was receptor-bound (PEG precipitable)” value ([3]; freshly prepared endosomes, 0 min) was 41%.

With `O=C(O)c1cc[c]([Hg][Cl])cc1` [PCMB, p-chloromercuribenzoic acid] the “inhibition of 125I-insulin degradation” value ([1]; 1 mM, 30 min) was 100%, the “125I-insulin degraded (percentage of control)” value [1, 12] was 0% and the “effect … (in words)” value ([1]; 30 min) was “Significant inhibition”. The “effect on insulin dissociation from receptor” value [3] was “inhibited”.

With `CCN(CC)CCCC(C)Nc1ccnc2cc(Cl)ccc12` (centres unmarked) [Chioroquine, chloroquine] the “inhibition of 125I-insulin degradation” value ([1]; 2 mM, 30 min) was ~ 80%, the “125I-insulin degraded (percentage of control)” value [1, 16] was 16.3% and the “effect … (in words)” value ([1]; 30 min) was “inhibited markedly”.

For Aprotinin, the “effect … (in words)” value ([1]; 30 min) was “no significant effect”.

In the case of Pepstatin, the “effect … (in words)” value ([1]; 30 min) is given as “no significant effect” and the “effect on degradation of mannose-BSA” value [2] is given as “inhibition of degradation”.

In the case of `CC[C@@]1([C@@H]2O[C@@H]([C@H]3O[C@@](O)(CO)[C@H](C)C[C@@H]3C)C[C@@H]2C)CC[C@H]([C@]2(C)CC[C@]3(C[C@H](O)[C@@H](C)[C@@H]([C@@H](C)[C@@H](OC)[C@H](C)C(=O)O)O3)O2)O1` [Monensin], the “inhibition of 125I-insulin degradation” value ([1]; 50 µM, 30 min) is reported as ~ 80%, the “125I-insulin degraded (percentage of control)” value [1, 13] is reported as 20.6% and the “effect … (in words)” value ([1]; 30 min) is reported as “inhibited markedly”.

For `N=C(N)NC(=O)c1nc(Cl)c(N)nc1N` [Amiloride], the “125I-insulin degraded (percentage of control)” value [1, 16] was 96.6% and the “effect … (in words)” value ([1]; 30 min) was “little effect”.

In the case of “125I-EGF: mouse epidermal growth factor (Collaborative Research) radioiodinated by chloramine T method”, the “degradation within isolated endosomes by acid precipitation” value [6] is listed as “not detectable”, the “degradation within isolated endosomes by Sephadex G-50 chromatography” value ([7]; 0 vs 15 min incubation in cell-free system) is listed as “not detectable” and the “ligand dissociated from receptor” value [9] is listed as 43%.

With `C(=NC1CCCCC1)=NC1CCCCC1` [DCCD, dicyclohexylcarbodiimide] the “125I-insulin degraded (percentage of control)” value [1, 14] was 50.4%, the “125I-insulin degraded (percentage of control)” value [1, 15] was 38.7% and the “effect … (in words)” value ([1]; 30 min) was “significant inhi- bition”.

B1: 125I-prolactin: ovine prolactin (30.5 IU/mg) radioiodinated by chloramine T method (protein, UniProt P01240 31-229, looked up)
Prolactin: TPVCPNGPGNCQVSLRDLFDRAVMVSHYIHNLSSEMFNEFDKRYAQGKGFITMALNSCHTSSLPTPEDKEQAQQTHHEVLMSLILGLLRSWNDPLYHLVTEVRGMKGVPDAILSRAIEIEEENKRLLEGMEMIFGQVIPGAKETEPYPVWSGLPSLQTKDEDARHSAFYNLLHCLRRDSSKIDTYLKLLNCRIIYNNNC
modifications: 125I radiolabel
In the case of B1, the “internalized ligand dissociated” value ([10]; after 15 min incubation in cell-free system) is reported as 50%, the “internalized ligand dissociated” value ([10]; before incubation (freshly isolated endosomes)) is reported as 60% and the “degradation within isolated endosomes by acid precipitation” value [6] is reported as “No degradation”.
